Results taken from ChEMBL document CHEMBL3779840, “Discovery of 2-((3-Amino-4-methylphenyl)amino)-N-(2-methyl-5-(3-(trifluoromethyl)benzamido)phenyl)-4-(methylamino)pyrimidine-5-carboxamide (CHMFL-ABL-053) as a Potent, Selective, and Orally Available BCR-ABL/SRC/p38 Kinase Inhibitor for Chronic Myeloid Leukemia” (J Med Chem, 2016).
The source made the active and inactive calls. The calls are words filed in the database; no cut-off is given here.

Assays:
Mus musculus [1] = assay: Toxicity in nu/nu mouse xenografted with K562 cells assessed as decrease in body weight at 25 and 50 mg/kg/day, qd administered through oral gavage for 16 days measured every day during compound dosing; assay type: organism-based; settings: in vivo, 384 h
Procedure, shortened: (§1)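 Female nu/nu mice carrying established K562 xenografts received oral treatment once daily at 25.0 or 50.0 mg/kg/d, or vehicle, starting when tumours reached 200 to 400 mm3. There were 5 animals per group and dosing lasted 16 days. Body weight was expressed relative to initial weight (set as 100%), and mortality was recorded. Data are given as mean ± SEM.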

[2] = Antiproliferative activity against mouse BA/F3 cells assessed as cell viability after 72 hrs by CellTiter-Glo or CCK-8 assay; assay type: cell-based, BaF3
[3] = target: T1, Epithelial discoidin domain-containing receptor 1 (Homo sapiens, UniProt Q08345); assay: Inhibition of GST-tagged human DDR1 (440 to 876 residues) expressed in Baculovirus expression system
[4] = Antiproliferative activity against human KU812 cells assessed as cell viability after 72 hrs by CellTiter-Glo or CCK-8 assay; assay type: functional; settings: KU812, 72 h
[5] = Antiproliferative activity against human MOLM14 cells assessed as cell viability after 72 hrs by CellTiter-Glo or CCK-8 assay; assay type: functional; settings: MOLM-14, 72 h
[6] = target: T2, Bcr/Abl fusion protein (Homo sapiens) (UniProt P00519+P11274); assay: Inhibition of BCR/ABL in human K562 cells assessed as downregulation of Stat5 phosphorylation at […] site after 1 hr by immunoblotting method; assay type: cell-based
Procedure, shortened: (§2)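 KU812, K562 and MEG-01 cells were exposed to compound at the indicated concentrations for 1 h. Whole-cell lysates were then analysed by Western blot for phosphorylated signaling proteins.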

[7] = target: T2, Bcr/Abl fusion protein (Homo sapiens); assay: Inhibition of BCR/ABL in human KU812 cells assessed as downregulation of Stat5 phosphorylation at […] site after 1 hr by immunoblotting method; assay type: cell-based; procedure, shortened: as §2
[8] = target: T2, Bcr/Abl fusion protein (Homo sapiens); assay: Inhibition of BCR/ABL in human MEG01 cells assessed as downregulation of CrkL phosphorylation at […] site after 1 hr by immunoblotting method; assay type: cell-based; settings: MEG-01; procedure, shortened: as §2
[9] = target: T2, Bcr/Abl fusion protein (Homo sapiens); assay: Inhibition of BCR/ABL in human KU812 cells assessed as downregulation of ERK phosphorylation at Thr202/Tyr204 site after 1 hr by immunoblotting method; assay type: cell-based; procedure, shortened: as §2
[10] = target: T2, Bcr/Abl fusion protein (Homo sapiens); assay: Inhibition of BCR/ABL in human MEG01 cells assessed as downregulation of ERK phosphorylation at Thr202/Tyr204 site after 1 hr by immunoblotting method; assay type: cell-based; settings: MEG-01; procedure, shortened: as §2
[11] = target: T3, Proto-oncogene tyrosine-protein kinase Src (Homo sapiens, UniProt P12931); assay: Inhibition of SRC phosphorylation in human K562 cells at 0.01 to 3 uM after 1 hr by immunoblotting method; assay type: cell-based
Procedure, shortened: (§3)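 Cells were treated for 1 h at the indicated concentrations. Whole-cell lysates were then analysed by Western blot for phosphorylation of signalling proteins in the BCR-ABL pathway.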

[12] = target: T3, Proto-oncogene tyrosine-protein kinase Src; assay: Inhibition of SRC phosphorylation in human KU812 cells at 0.01 to 3 uM after 1 hr by immunoblotting method; assay type: cell-based; procedure, shortened: as §3
KU812 cell line = assay: Induction of cell cycle arrest in human KU812 cells assessed as accumulation at G0/G1-phase after 12 hrs by propidium iodide/RNase staining based flow cytometry; assay type: functional
K562 [13] = assay: Induction of apoptosis in human K562 cells assessed as increase in cleaved caspase3 level at 100 nM after 48 hrs by immunoblotting method; assay type: functional, cell-based
MEG-01 = assay: Induction of apoptosis in human MEG01 cells assessed as increase in cleaved caspase3 level at 100 nM after 48 hrs by immunoblotting method; assay type: functional, cell-based
[14] = Half life in Sprague-Dawley rat at 10 mg/kg, po; assay type: ADME, organism-based; settings: in vivo
[15] = Tmax in Sprague-Dawley rat at 1 mg/kg, iv; assay type: ADME, organism-based; settings: in vivo
[16] = Cmax in Sprague-Dawley rat at 1 mg/kg, iv; assay type: ADME, organism-based; set-up: dose 1 mg/kg, route intravenous; settings: in vivo
[17] = Apparent volume of distribution in Sprague-Dawley rat at 1 mg/kg, iv; assay type: ADME, organism-based; settings: in vivo, read-out: Vd(app)
[18] = Apparent clearance in Sprague-Dawley rat at 1 mg/kg, iv; assay type: ADME, organism-based; settings: in vivo, read-out: CL(app) (converted)
[19] = Mean residence time (0 to infinity) in Sprague-Dawley rat at 1 mg/kg, iv; assay type: ADME, organism-based; settings: in vivo
Mus musculus [20] = assay: Toxicity in nu/nu mouse xenografted with K562 cells assessed as mortality at 25 and 50 mg/kg/day, qd administered through oral gavage for 16 days measured every day during compound dosing; assay type: organism-based; settings: in vivo, 384 h; procedure, shortened: as §1
K562 [21] = assay: Antitumor activity against human K562 cells xenografted in nu/nu mouse assessed as tumor growth inhibition at 50 mg/kg/day, qd administered through oral gavage measured after 16 days; assay type: functional; settings: 384 h, read-out: TGI
Procedure, shortened: (§4)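 Female nu/nu mice bore established K562 xenografts and received daily oral dosing at 25.0 or 50.0 mg/kg/d, or vehicle, starting when tumors reached 200 to 400 mm3, for 16 days. Groups had 5 animals; data are mean ± SEM. Tumor size and body weight were normalized to initial values, and final tumor weight was recorded. Tumor tissue was stained with HE, Ki-67 and TUNEL.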

K562 [22] = assay: Antiproliferative activity against human K562 cells xenografted in nu/nu mouse at 25 and 50 mg/kg/day, qd administered through oral gavage measured after 16 days by hematoxylin/eosin staining-based assay; assay type: functional, organism-based; procedure, shortened: as §4
[23] = tested on: Mast/stem cell growth factor receptor Kit (Homo sapiens), P10721 [L576P]; assay: Inhibition of partial length human KIT L576P mutant expressed in bacterial expression system assessed as residual activity at 1 uM relative to control
[24] = target: Tyrosine-protein kinase Blk (Homo sapiens) (UniProt P51451); assay: Inhibition of partial length human wild type BLK expressed in bacterial expression system assessed as residual activity at 1 uM relative to control
[25] = target: T1, Epithelial discoidin domain-containing receptor 1; assay: Inhibition of partial length human wild type DDR1 expressed in bacterial expression system assessed as residual activity at 1 uM relative to control
[26] = target: Tyrosine-protein kinase Lck (Homo sapiens) (UniProt P06239); assay: Inhibition of partial length human wild type LCK expressed in bacterial expression system assessed as residual activity at 1 uM relative to control
[27] = target: T3, Proto-oncogene tyrosine-protein kinase Src; assay: Inhibition of partial length human wild type SRC expressed in bacterial expression system assessed as residual activity at 1 uM relative to control
[28] = target: T1, Epithelial discoidin domain-containing receptor 1; settings: BaF3
[29] = target: Tyrosine-protein kinase Lck (Homo sapiens) (UniProt P06239); settings: BaF3
BaF3 [30] = settings: Homo sapiens
[31] = tested on: Bcr/Abl fusion protein (Homo sapiens), P00519+P11274 [F317L]; settings: BaF3
[32] = target: T2, Bcr/Abl fusion protein (Homo sapiens); settings: BaF3
BaF3 [33] = settings: Homo sapiens; remark: listed apart in the source

T3 sequence (P12931 2-536 limits assumed): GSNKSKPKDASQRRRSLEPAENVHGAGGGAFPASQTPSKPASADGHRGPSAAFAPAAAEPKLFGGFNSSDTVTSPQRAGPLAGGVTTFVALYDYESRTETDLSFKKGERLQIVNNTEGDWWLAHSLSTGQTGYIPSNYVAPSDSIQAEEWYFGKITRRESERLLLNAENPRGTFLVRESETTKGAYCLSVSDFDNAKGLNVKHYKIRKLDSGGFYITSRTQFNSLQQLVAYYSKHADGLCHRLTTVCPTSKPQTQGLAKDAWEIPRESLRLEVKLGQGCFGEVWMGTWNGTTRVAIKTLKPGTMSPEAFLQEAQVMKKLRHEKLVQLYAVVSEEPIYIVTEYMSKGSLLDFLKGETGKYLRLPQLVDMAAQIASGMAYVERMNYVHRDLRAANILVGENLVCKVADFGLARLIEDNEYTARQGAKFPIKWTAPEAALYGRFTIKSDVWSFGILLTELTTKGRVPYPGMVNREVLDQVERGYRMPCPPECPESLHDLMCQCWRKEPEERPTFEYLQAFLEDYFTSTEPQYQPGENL
T1 sequence (Q08345 whole entry, the tested form may be a part): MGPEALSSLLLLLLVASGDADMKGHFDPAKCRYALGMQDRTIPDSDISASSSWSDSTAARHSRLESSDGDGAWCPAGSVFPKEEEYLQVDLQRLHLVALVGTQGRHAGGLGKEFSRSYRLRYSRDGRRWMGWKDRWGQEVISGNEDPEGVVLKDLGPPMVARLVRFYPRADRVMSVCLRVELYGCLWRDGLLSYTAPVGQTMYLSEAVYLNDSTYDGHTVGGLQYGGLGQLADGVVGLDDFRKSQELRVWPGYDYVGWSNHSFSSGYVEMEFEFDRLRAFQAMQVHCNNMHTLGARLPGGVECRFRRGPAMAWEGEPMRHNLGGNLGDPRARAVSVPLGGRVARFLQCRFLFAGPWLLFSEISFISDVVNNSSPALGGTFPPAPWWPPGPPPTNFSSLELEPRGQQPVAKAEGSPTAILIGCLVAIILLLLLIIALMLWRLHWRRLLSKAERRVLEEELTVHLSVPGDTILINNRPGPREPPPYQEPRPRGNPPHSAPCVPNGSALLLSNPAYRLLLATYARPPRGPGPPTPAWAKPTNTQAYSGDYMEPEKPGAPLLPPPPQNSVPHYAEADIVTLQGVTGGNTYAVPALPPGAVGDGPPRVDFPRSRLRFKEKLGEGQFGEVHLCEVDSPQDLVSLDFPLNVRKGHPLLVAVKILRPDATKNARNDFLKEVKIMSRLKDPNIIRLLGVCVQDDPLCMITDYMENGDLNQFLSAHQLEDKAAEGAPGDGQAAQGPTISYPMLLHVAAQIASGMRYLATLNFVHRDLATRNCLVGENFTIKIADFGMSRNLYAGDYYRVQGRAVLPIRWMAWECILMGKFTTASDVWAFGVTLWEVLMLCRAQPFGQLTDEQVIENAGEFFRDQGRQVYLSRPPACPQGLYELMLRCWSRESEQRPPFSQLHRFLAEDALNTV
T2 sequence (P00519 whole entry, looked up, the tested form may be a part): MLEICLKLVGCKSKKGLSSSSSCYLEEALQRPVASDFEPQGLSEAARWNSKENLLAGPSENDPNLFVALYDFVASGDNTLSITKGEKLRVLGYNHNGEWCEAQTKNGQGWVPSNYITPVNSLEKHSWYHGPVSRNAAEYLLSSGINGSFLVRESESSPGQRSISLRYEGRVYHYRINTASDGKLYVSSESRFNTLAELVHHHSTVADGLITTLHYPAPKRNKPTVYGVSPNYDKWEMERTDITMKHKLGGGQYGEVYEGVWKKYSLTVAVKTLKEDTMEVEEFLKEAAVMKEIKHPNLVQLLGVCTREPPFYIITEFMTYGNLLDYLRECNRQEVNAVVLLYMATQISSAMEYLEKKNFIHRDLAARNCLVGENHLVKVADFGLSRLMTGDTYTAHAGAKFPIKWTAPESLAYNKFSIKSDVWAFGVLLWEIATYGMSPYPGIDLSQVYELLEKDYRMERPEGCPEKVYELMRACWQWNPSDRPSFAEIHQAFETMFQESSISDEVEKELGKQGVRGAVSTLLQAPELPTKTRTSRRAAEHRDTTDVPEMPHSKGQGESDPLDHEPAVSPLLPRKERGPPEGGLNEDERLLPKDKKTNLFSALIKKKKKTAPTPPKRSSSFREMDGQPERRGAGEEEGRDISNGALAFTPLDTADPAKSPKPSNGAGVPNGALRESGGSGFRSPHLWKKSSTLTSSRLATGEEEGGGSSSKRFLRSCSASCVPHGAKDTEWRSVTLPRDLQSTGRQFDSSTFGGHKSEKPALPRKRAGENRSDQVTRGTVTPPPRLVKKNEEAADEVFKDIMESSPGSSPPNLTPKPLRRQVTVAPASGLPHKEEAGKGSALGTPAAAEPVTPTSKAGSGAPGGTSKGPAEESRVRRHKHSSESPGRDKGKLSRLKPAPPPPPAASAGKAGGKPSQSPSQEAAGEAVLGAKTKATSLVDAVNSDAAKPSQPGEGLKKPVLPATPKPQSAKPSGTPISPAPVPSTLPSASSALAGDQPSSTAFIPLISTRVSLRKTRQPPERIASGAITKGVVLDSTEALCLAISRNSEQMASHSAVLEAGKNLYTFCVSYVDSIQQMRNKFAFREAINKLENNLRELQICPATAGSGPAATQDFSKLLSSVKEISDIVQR
T2 sequence (P11274 whole entry, looked up, the tested form may be a part): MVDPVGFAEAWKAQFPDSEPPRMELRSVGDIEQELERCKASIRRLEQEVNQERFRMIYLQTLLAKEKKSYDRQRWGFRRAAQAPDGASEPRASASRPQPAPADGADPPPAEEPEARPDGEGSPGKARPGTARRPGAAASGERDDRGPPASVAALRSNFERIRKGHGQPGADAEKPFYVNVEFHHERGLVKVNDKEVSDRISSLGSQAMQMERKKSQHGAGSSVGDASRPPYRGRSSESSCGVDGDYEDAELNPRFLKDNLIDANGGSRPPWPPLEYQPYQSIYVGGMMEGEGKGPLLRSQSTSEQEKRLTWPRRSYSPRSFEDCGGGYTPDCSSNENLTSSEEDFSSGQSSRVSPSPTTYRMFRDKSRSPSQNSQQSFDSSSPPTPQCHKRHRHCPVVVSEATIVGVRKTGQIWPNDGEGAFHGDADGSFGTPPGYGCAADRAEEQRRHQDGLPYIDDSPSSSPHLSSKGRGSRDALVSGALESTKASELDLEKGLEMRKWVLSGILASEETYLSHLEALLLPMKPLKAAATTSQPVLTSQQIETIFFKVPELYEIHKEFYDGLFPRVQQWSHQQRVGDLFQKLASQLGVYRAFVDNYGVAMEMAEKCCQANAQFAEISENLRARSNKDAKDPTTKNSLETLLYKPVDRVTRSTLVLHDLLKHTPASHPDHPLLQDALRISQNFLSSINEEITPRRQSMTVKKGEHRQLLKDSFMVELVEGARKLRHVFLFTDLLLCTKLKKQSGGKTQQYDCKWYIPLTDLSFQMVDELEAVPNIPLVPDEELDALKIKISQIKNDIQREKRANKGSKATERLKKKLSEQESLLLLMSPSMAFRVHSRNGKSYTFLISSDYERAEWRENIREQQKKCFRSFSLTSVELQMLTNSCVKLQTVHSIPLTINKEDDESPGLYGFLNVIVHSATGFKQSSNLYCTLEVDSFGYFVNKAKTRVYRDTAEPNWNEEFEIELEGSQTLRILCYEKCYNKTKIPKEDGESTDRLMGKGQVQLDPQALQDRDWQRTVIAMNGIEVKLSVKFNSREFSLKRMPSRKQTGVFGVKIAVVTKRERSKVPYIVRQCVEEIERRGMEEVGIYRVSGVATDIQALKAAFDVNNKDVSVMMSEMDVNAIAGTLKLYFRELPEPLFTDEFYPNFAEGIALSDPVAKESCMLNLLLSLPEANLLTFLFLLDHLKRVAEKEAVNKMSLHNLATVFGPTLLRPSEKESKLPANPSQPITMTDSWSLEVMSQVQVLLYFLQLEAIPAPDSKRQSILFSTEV
Tyrosine-protein kinase Lck (Homo sapiens), sequence (P06239 2-509 limits assumed): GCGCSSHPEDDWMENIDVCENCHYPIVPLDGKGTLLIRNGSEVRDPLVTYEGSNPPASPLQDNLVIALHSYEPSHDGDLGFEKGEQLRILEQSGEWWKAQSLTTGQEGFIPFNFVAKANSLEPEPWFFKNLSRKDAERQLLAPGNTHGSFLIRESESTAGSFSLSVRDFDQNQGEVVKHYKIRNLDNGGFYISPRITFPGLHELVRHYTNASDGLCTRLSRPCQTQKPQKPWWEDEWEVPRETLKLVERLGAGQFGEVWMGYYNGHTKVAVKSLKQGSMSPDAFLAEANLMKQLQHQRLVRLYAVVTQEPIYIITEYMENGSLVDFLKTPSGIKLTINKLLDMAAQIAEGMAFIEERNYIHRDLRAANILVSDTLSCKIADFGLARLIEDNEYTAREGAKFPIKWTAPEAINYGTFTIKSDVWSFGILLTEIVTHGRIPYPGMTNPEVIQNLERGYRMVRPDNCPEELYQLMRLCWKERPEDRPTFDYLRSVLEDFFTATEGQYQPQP
Tyrosine-protein kinase Blk (Homo sapiens), sequence (P51451 2-505 limits assumed): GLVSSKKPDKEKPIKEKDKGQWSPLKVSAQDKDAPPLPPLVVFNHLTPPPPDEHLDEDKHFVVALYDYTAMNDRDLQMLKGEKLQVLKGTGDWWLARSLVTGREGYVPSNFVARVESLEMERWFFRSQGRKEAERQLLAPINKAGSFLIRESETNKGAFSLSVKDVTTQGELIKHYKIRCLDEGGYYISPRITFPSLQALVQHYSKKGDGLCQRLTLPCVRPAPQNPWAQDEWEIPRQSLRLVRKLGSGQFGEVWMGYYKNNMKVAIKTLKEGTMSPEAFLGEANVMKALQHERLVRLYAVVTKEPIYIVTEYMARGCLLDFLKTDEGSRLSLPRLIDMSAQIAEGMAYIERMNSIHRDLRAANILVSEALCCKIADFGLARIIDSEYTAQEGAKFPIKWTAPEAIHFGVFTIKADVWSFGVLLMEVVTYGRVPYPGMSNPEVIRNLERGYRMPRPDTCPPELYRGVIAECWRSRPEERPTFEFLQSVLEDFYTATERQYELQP

CNc1nc(Nc2ccc(C)c(N)c2)ncc1C(=O)Nc1cc(NC(=O)c2cccc(C(F)(F)F)c2)ccc1C
Activity (Mus musculus [1]): Non-toxic
GI50 at 72 h [2]: > 10000 nM
IC50 [3]: 292 nM
GI50 [4]: 25 nM
GI50 [5]: > 10000 nM
inhibition [6]: Dose-dependent effect
inhibition [7]: Dose-dependent effect
inhibition [8]: Dose-dependent effect
inhibition [9]: Dose-dependent effect
inhibition [10]: Dose-dependent effect
inhibition [11]: inactive
inhibition [12]: inactive
Activity (KU812 cell line): Dose-dependent effect
Activity (K562 [13]): Active
Activity (MEG-01): Active
half-life [14]: 4.33 h
Tmax [15]: 1.2 min
Cmax [16]: 2400 ng/mL
Vd [17]: 6.03 L/kg
clearance [18]: 25.6 mL/min/kg
MRT inf [19]: 3.1 h
Activity (Mus musculus [20]): Non-toxic
inhibition in vivo at 50 mg/kg/day (K562 [21]): 48.3%
Activity (K562 [22]): Active
Activity [23]: 0.8%
Activity [24]: 0.55%
Activity [25]: 0%
Activity [26]: 0.3%
Activity [27]: 0.5%
GI50 [28]: 3300 nM
GI50 [29]: 600 nM
GI50 (BaF3 [30]): 313 nM
GI50 [31]: 45 nM
GI50 [32]: 440 nM
GI50 (BaF3 [33]): 9250 nM
